# Laboratory results taken from ChEMBL document CHEMBL1157704, “Potent activity against K562 cells by polyamide-seco-CBI conjugates targeting histone H4 genes” (Bioorg Med Chem, 2010).
# Calls of active or inactive are those of the source.
# Tests used:
# [1] = tested on: K562; assay: Effect on TRY6/PRS gene expression in human K562 cells assessed as change in mRNA transcript expression at 10 nM after 48 hrs by DNA microarray analysis relative to control; type: functional
# Procedure, shortened: (§1)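 K562 CML cells (b3a2 Bcr-Abl) kept under standard culture conditions were exposed to 10 nM conjugate and harvested at 6, 12, 24 and 48 h. Untreated controls were harvested at 48 h. Whole-transcript oligonucleotide microarray profiling was done, and changes of at least twofold versus control were scored.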
# [2] = tested on: K562; assay: Effect on AMN1 gene expression in human K562 cells assessed as change in mRNA transcript expression at 10 nM after 48 hrs by DNA microarray analysis relative to control; type: functional
# Procedure, shortened: (§2)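 Transcripts were profiled on Affymetrix GeneChip Human Gene 1.0 ST arrays in K562 cells treated at 10 nM. Treated cells were collected at 6, 12, 24 and 48 h; untreated controls were collected at 48 h. Transcripts changed at least twofold versus control were scored.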
# [3] = tested on: K562; assay: Effect on JUN gene expression in human K562 cells assessed as change in mRNA transcript expression at 10 nM after 48 hrs by DNA microarray analysis relative to control; type: functional
# Procedure, shortened: (§3)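 K562 CML cells (b3a2 Bcr-Abl) in standard ATCC-recommended culture, exposed once to 10 nM conjugate and harvested at 48 h. Untreated controls were also collected at 48 h. Transcripts were profiled on Human Gene 1.0 ST whole-genome oligonucleotide arrays, and each treated level was expressed relative to the untreated control, with a cutoff of at least twofold change.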
# [4] = tested on: K562; assay: Effect on FER gene expression in human K562 cells assessed as change in mRNA transcript expression at 10 nM after 48 hrs by DNA microarray analysis relative to control; type: functional; procedure, shortened: as §2
# [5] = tested on: K562; assay: Effect on PITPNC1 gene expression in human K562 cells assessed as change in mRNA transcript expression at 10 nM after 48 hrs by DNA microarray analysis relative to control; type: functional; procedure, shortened: as §3
# [6] = tested on: K562; assay: Effect on HIST1H3F gene expression in human K562 cells assessed as change in mRNA transcript expression at 10 nM after 48 hrs by DNA microarray analysis relative to control; type: functional; procedure, shortened: as §2
# [7] = tested on: K562; assay: Effect on THBS1 gene expression in human K562 cells assessed as change in mRNA transcript expression at 10 nM after 48 hrs by DNA microarray analysis relative to control; type: functional; procedure, shortened: as §1
# [8] = tested on: K562; assay: Downregulation of histone H4E mRNA expression in human K562 cells at 125 nM after 48 hrs by real-time PCR analysis; type: functional, cell-based
# Procedure, shortened: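 K562 cells were treated for 48 h, and H4c and H4e mRNA were measured by one-step real-time RT-PCR. Reverse transcription ran at 50 °C for 10 min, then hot-start activation at 95 °C for 15 min. Cycling was 45 cycles of 95 °C 15 s, 55 °C 30 s and 72 °C 30 s. Levels were normalized to GAPDH mRNA; error bars are SD.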
# [9] = tested on: K562; assay: Cell cycle arrest in human K562 cells assessed as decrease in accumulation at G1 phase at 125 to 250 nM after 48 hrs propidium iodide staining-based FACS analysis; type: functional
# Procedure, shortened: (§4)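 K562 cells, from ATCC and kept under ATCC-recommended conditions, were treated for 48 h and pelleted at 200g for 5 min. They were resuspended in PBS, fixed with prechilled 70% ethanol and stained with propidium iodide at 50 µg/mL. DNA content was read by flow cytometry to assign the G0–G1, S and G2–M fractions; sub-2C DNA content was taken as apoptosis.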
# [10] = tested on: K562; assay: Cell cycle arrest in human K562 cells assessed as increase in accumulation at S phase at 125 to 250 nM after 48 hrs propidium iodide staining-based FACS analysis; type: functional; procedure, shortened: as §4
# [11] = tested on: K562; assay: Induction of apoptosis in human K562 cells assessed as late apoptotic cells at 125 nM after 48 hrs by annexin-V FITC and propidium iodide staining-based FACS analysis; type: functional
# Procedure, shortened: (§5)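 K562 cells were exposed to conjugate in culture medium for 48 h, then stained with annexin V-FITC plus propidium iodide. Cell populations were quantified by flow cytometry.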
# [12] = tested on: K562; assay: Induction of apoptosis in human K562 cells assessed as non-viable necrotic cells at 125 nM after 48 hrs by annexin-V FITC and propidium iodide staining-based FACS analysis; type: functional; procedure, shortened: as §5
# [13] = tested on: K562; assay: Effect on RP11-195B gene expression in human K562 cells assessed as change in mRNA transcript expression at 10 nM after 48 hrs by DNA microarray analysis relative to control; type: functional; procedure, shortened: as §3
# [14] = tested on: K562; assay: Induction of apoptosis in human K562 cells assessed as late apoptotic cells at 250 nM after 48 hrs by annexin-V FITC and propidium iodide staining-based FACS analysis; type: functional
# Procedure, shortened: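 Treated K562 cells […] stained with Annexin V-FITC/propidium iodide. Apoptosis was scored by two-dimensional flow cytometry at a core FACS facility.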
# [15] = tested on: K562; assay: Effect on RNU5F gene expression in human K562 cells assessed as change in mRNA transcript expression at 10 nM after 48 hrs by DNA microarray analysis relative to control; type: functional; procedure, shortened: as §3
# [16] = tested on: K562; assay: Effect on CLCA1 gene expression in human K562 cells assessed as change in mRNA transcript expression at 10 nM after 48 hrs by DNA microarray analysis relative to control; type: functional; procedure, shortened: as §2
# [17] = tested on: K562; assay: Effect on PRF1 gene expression in human K562 cells assessed as change in mRNA transcript expression at 10 nM after 48 hrs by DNA microarray analysis relative to control; type: functional; procedure, shortened: as §3
# [18] = tested on: K562; assay: Effect on LOC10012 gene expression in human K562 cells assessed as change in mRNA transcript expression at 10 nM after 48 hrs by DNA microarray analysis relative to control; type: functional; procedure, shortened: as §3
# [19] = tested on: K562; assay: Effect on PRG2 gene expression in human K562 cells assessed as change in mRNA transcript expression at 10 nM after 48 hrs by DNA microarray analysis relative to control; type: functional; procedure, shortened: as §3
# [20] = tested on: K562; assay: Effect on SLFN14 gene expression in human K562 cells assessed as change in mRNA transcript expression at 10 nM after 48 hrs by DNA microarray analysis relative to control; type: functional; procedure, shortened: as §3
# [21] = tested on: K562; assay: Effect on HTR1F gene expression in human K562 cells assessed as change in mRNA transcript expression at 10 nM after 48 hrs by DNA microarray analysis relative to control; type: functional; procedure, shortened: as §3
# [22] = tested on: K562; assay: Effect on HIST1H3D gene expression in human K562 cells assessed as change in mRNA transcript expression at 10 nM after 48 hrs by DNA microarray analysis relative to control; type: functional; procedure, shortened: as §2
# [23] = tested on: K562; assay: Effect on IMMP2L gene expression in human K562 cells assessed as change in mRNA transcript expression at 10 nM after 48 hrs by DNA microarray analysis relative to control; type: functional; procedure, shortened: as §3
# [24] = tested on: K562; assay: Effect on TOMM22 gene expression in human K562 cells assessed as change in mRNA transcript expression at 10 nM after 48 hrs by DNA microarray analysis relative to control; type: functional; procedure, shortened: as §1
# [25] = tested on: histone H4c gene fragment DNA (human); assay: Binding affinity to 5'-AGAAAA-3' sequence of 223 bp human histone H4c gene fragment DNA assessed as DNA alkylating activity at 5 to 100 nM after 15 hrs by PAGE
compound,measurement,setting,value
CC(=O)Nc1cn(C)c(C(=O)Nc2cn(C)c(C(=O)NCCC(=O)Nc3cn(C)c(C(=O)NCCCC(=O)Nc4cc(C(=O)Nc5cn(C)c(C(=O)Nc6ccc7[nH]c(C(=O)N8CC(CCl)c9c8cc(O)c8ccccc98)cc7c6)n5)n(C)c4)n3)n2)n1 (stereo not given),fold change (FC),[1],>=2
same,fold change (FC),[2],>=2
same,fold change (FC),[3],>=2
same,fold change (FC),[4],>=2
same,fold change (FC),[5],>=2
same,fold change (FC),[6],>=2
same,fold change (FC),[7],>=2
same,Activity,[8],Active
same,Activity,[9],Active
same,Activity,[10],Active
same,Activity,[11],9.21%
same,Activity,[12],2.07%
same,fold change (FC),[13],>=2
same,Activity,[14],8.53%
same,fold change (FC),[15],>=2
same,fold change (FC),[16],>=2
same,fold change (FC),[17],>=2
same,fold change (FC),[18],>=2
same,fold change (FC),[19],>=2
same,fold change (FC),[20],>=2
same,fold change (FC),[21],>=2
same,fold change (FC),[22],>=2
same,fold change (FC),[23],>=2
same,fold change (FC),[24],>=2
same,Activity,[25],Active
